Experimental data reported in ChEMBL document CHEMBL4396943, “The tetrahydroxanthone-dimer phomoxanthone A is a strong inducer of apoptosis in cisplatin-resistant solid cancer cells” (Bioorg Med Chem, 2019).
Calls of active or inactive are those of the source. The calls are words filed in the database; no cut-off is given here.

What was measured:
[1] = tested on: A2780; assay: Induction of apoptosis in human A2780 cells assessed as accumulation in subG1 phase at 1 uM incubated for 24 hrs by propidium iodide staining based flow cytometry (reference value: 10%); type: functional
Procedure, shortened: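 Cells plated in 24-well plates (about 100,000/well) for one day, then treated 24 h. Where used, caspase inhibitor Q-VD-OPh (20 µM) was added 1 h before. Cells lysed in hypotonic buffer (0.1% sodium citrate, 0.1% Triton X-100, 100 µg/ml propidium iodide) overnight at 4 °C in the dark. Sub-G1 fraction read by flow cytometry. Medium control, cisplatin positive control.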

[2] = tested on: J82; assay: Induction of apoptosis in cisplatin resistant human J82 cells assessed as mitochondrial membrane potential at 1 uM incubated for 2 hrs by hoechst 33342 staining based fluorescence microscopy; type: functional, cell-based
Procedure, shortened: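 J82CisR cells exposed 2 h, then labelled with TMRE and Hoechst 33342 for 20 min. TMRE signal imaged on a high-content fluorescence imaging platform. Untreated medium control and 20 µM CCCP positive control.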

[3] = tested on: J82; assay: Cell cycle arrest in cisplatin resistant human J82 cells assessed as accumulation at G1 phase at 5 uM incubated for 24 hrs by propidium iodide staining based flow cytometry (reference value: 78.1%); type: functional
Procedure, shortened: (§1)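 After 24 h exposure, cells washed in ice-cold PBS. About 2 million cells fixed in cold 70% ethanol at −20 °C for at least 24 h. Stained with 0.1% Triton X-100, 200 µg/ml RNase A and 20 µg/ml propidium iodide in PBS, 15 min at 37 °C in the dark. DNA content read by flow cytometry with doublet discrimination. Medium as untreated control, paclitaxel as G2/M control. Three independent experiments.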

[4] = tested on: A2780; assay: Induction of apoptosis in human A2780 cells assessed as decrease in cIAP expression at 5 uM incubated for 24 hrs by proteome profiler analysis; type: functional, cell-based
Procedure, shortened: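 A2780 cells treated 24 h with 5 µM, then apoptosis-related proteins read on an antibody array (Proteome Profiler human apoptosis array) per kit instructions.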

[5] = tested on: A2780cisR; assay: Induction of apoptosis in human A2780cisR cells assessed as depolarization of mitochondrial membrane potential after 24 hrs by TMRE staining based flow cytometry; type: functional, cell-based
Procedure, shortened: (§2)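 Cells seeded overnight; complete medium swapped for FBS-free medium just before treatment to avoid TMRE ester cleavage. Exposure to PXA for 1 h, 2 h or 24 h. TMRE staining 20 min, cells collected by trypsinisation, ΔΨm read by flow cytometry. Medium served as negative control, 20 µM CCCP as positive control. Mean ± SEM reported.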

[6] = tested on: J82; assay: Induction of apoptosis in human J82 cells assessed as depolarization of mitochondrial membrane potential incubated for 1 hr by TMRE staining based flow cytometry; type: functional, cell-based; procedure, shortened: as §2
[7] = species on record: Homo sapiens; assay: Ratio of IC50 for induction of mitochondrial membrane depolarization in cisplatin resistant human J82 cells to IC50 for induction of mitochondrial membrane depolarization in human A2780cisR cells after 2 hrs by TMRE staining based flow cytometry; type: functional, cell-based; procedure, shortened: as §2
[8] = tested on: HCT-116; assay: Antiproliferative activity against human HCT116 cells assessed as reduction in cell viability incubated for 72 hrs by MTT assay; type: functional, cell-based; conditions: HCT-116, 72 h
Procedure, shortened: (§3)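 Cells seeded overnight in 96-well plates, then exposed to increasing concentrations (compound dissolved in DMSO, diluted in medium) for the stated time. MTT (5 mg/ml in PBS) added for 15 min, formazan dissolved in DMSO, absorbance read at 544 nm minus 690 nm background. IC50 = concentration giving 50% signal decrease. At least three independent experiments in triplicate.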

[9] = tested on: A2780; assay: Induction of apoptosis in human A2780 cells assessed as increase in activation of caspase 3/7 at 10 uM incubated for 24 hrs by hoechst 33342 staining based fluorescence microscopy (reference value: 1.4%); type: functional
[10] = tested on: A2780; assay: Induction of apoptosis in human A2780 cells assessed as depolarization of mitochondrial membrane potential at 1 uM incubated for 2 hrs by TMRE staining based flow cytometry; type: functional; procedure, shortened: as §2
[11] = tested on: A2780; assay: Induction of apoptosis in human A2780 cells assessed as plasma membrane damage at 1 to 10 uM incubated for 24 hrs by propidium iodide staining based flow cytometry; type: functional, cell-based
Procedure, shortened: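 Cells exposed to PXA for 24 h, trypsinised, pelleted at 4 °C, stained with 100 µg/ml propidium iodide, diluted in sheath fluid and read by flow cytometry. Positive control was 0.2% Triton X-100 (20 min). Three experiments, mean ± SEM.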

[12] = tested on: A2780cisR; assay: Induction of apoptosis in human A2780cisR cells assessed as decrease in mitochondrial membrane potential at 1 uM incubated for 24 hrs by TMRE staining based flow cytometry; type: functional, cell-based; procedure, shortened: as §2
[13] = tested on: A2780cisR; assay: Induction of apoptosis in human A2780cisR cells assessed as depolarization of mitochondrial membrane potential at 1 uM incubated for 1 hr by TMRE staining based flow cytometry; type: functional; procedure, shortened: as §2
[14] = tested on: A2780cisR; assay: Induction of apoptosis in human A2780cisR cells assessed as increase in intracellular calcium level at 1 to 30 uM incubated for 30 mins by fluorimetry; type: functional, cell-based
Procedure, shortened: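 Cells seeded in 96-well plates overnight, washed twice with Krebs-HEPES buffer, loaded 1 h at 37 °C in the dark with Oregon Green BAPTA-1 AM (final 3 µM) and Pluronic F-127. Buffer replaced, PXA added, fluorescence at 544 nm recorded for 30 min, with or without 1 mM extracellular Ca2+. Three experiments, mean ± SEM.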

[15] = Potency index, ratio of cisplatin IC50 to compound IC50 for antiproliferative activity in human Cal27CisR cells assessed as reduction in cell viability incubated for 72 hrs by MTT assay; type: functional
Procedure, shortened: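 Cells seeded in 96-well plates overnight, exposed 72 h to increasing concentrations. MTT (5 mg/ml) added for 15 min, formazan dissolved in DMSO, absorbance read at 544 nm with 690 nm background subtracted. IC50 is the concentration reducing signal by 50%. Three independent experiments in triplicate. CisR sublines made by weekly intermittent cisplatin exposure for 24–30 weeks.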

[16] = tested on: A2780; assay: Reduction of H2O2-induced ROS generation in human A2780 cells at 316 nM incubated for 18 hrs by H2DCFDA staining based flow cytometry; type: functional, cell-based
Procedure, shortened: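 Cells plated overnight in growth medium (approx. 150,000 cells/well), exposed to compound for 18 h. Then washed with PBS and moved to phenol red-free RPMI-1640 without FBS or antibiotics. Loaded with 10 µM H2DCF-DA, 30 min, 37 °C, dark. One aliquot then given 250 µM H2O2 for 1 h at 37 °C in the dark. DCF fluorescence read by flow cytometry; three independent experiments.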

[17] = tested on: J82; assay: Antiproliferative activity against human J82 cells assessed as reduction in cell viability incubated for 72 hrs by MTT assay; type: functional, cell-based; conditions: J82, 72 h; procedure, shortened: as §3
[18] = tested on: MDA-MB-231; assay: Antiproliferative activity against cisplatin-resistant human MDA-MB-231 cells assessed as reduction in cell viability incubated for 72 hrs by MTT assay; type: functional, cell-based; conditions: MDA-MB-231, 72 h; procedure, shortened: as §3
[19] = tested on: J82; assay: Cell cycle arrest in human J82 cells assessed as accumulation at G1 phase at 1 uM incubated for 24 hrs by propidium iodide staining based flow cytometry (reference value: 69.6%); type: functional; procedure, shortened: as §1
[20] = tested on: A2780; assay: Antiproliferative activity against human A2780 cells assessed as reduction in cell viability incubated for 24 hrs by MTT assay; type: functional, cell-based; conditions: A2780, 24 h; procedure, shortened: as §3

Question: Which Activity [1] does the source give for `CC(=O)OC[C@]12Oc3c(-c4ccc(O)c5c4O[C@@]4(COC(C)=O)C(=C(O)C[C@@H](C)[C@H]4OC(C)=O)C5=O)ccc(O)c3C(=O)C1=C(O)C[C@@H](C)[C@H]2OC(C)=O` [PHOMOXANTHONE A] here?
Answer: 42%

Question: What about the Activity [2] of the same compound?
Answer: inactive

Question: And the Activity [3]?
Answer: 79.3%

Question: And the Activity [4]?
Answer: Active

Question: And the Activity [5]?
Answer: Dose-dependent effect

Question: What about the Activity [6] of the same compound?
Answer: Dose-dependent effect

Question: And the IC50 ([6]; J82, 1 h)?
Answer: 3.75 µM

Question: What about the Ratio IC50 [7] of the same compound?
Answer: 3

Question: And the IC50 [8]?
Answer: 1820 nM

Question: What about the Activity [9] of the same compound?
Answer: 83%

Question: And the Activity [10]?
Answer: 50%

Question: And the Activity [11]?
Answer: inactive

Question: What about the Activity [12] of the same compound?
Answer: Active

Question: And the Activity [13]?
Answer: 73%

Question: What about the Activity [14] of the same compound?
Answer: Active

Question: What about the “Ratio IC50” value [15] of the same compound?
Answer: 2 - 10

Question: What about the inhibition [16] of the same compound?
Answer: inactive

Question: And the IC50 [17]?
Answer: 3.23 µM

Question: And the IC50 [18]?
Answer: 4.37 µM

Question: And the Activity [19]?
Answer: 65%

Question: What about the IC50 ([20]; read-out: IC50) of the same compound?
Answer: 1440 nM

Question: And the IC50 ([20]; read-out: pIC50 (converted))?
Answer: 1450 nM
